Assay [1] concerns Escherichia coli. Nature of the assay: Antibacterial activity against Escherichia coli DH5alpha by CLSI broth microdilution method. In kind it is functional. Conditions: DH5[alpha]. In general terms: Dilution methods test growth across graded concentrations, often in twofold steps.
Assay [2] relates to Escherichia coli. Briefly: Antibacterial activity against Escherichia coli DH5alpha harboring pUCP26 empty vector by CLSI broth microdilution method. Type of assay: functional. As to conditions: DH5[alpha].
The subject of assay [3] is Escherichia coli. Nature of the assay: Antibacterial activity against Escherichia coli DH5alpha expressing beta-lactamase SHV-5 by CLSI broth microdilution method. Type of assay: functional. Conditions: DH5[alpha].
Assay [4] relates to Escherichia coli. Briefly: Antibacterial activity against Escherichia coli DH5alpha expressing beta-lactamase SHV-12 by CLSI broth microdilution method. In kind it is functional. Conditions: DH5[alpha].
In assay [5] the test system is Escherichia coli. Nature of the assay: Antibacterial activity against Escherichia coli DH5alpha expressing beta-lactamase TEM-1 by CLSI broth microdilution method. As to conditions: DH5[alpha]. Type of assay: functional.
Assay [6] deals with Escherichia coli. Briefly: Antibacterial activity against Escherichia coli DH5alpha expressing beta-lactamase TEM-24 by CLSI broth microdilution method. Type of assay: functional. Conditions: DH5[alpha].
The test system of assay [7] is Escherichia coli. Nature of the assay: Antibacterial activity against Escherichia coli DH5alpha expressing beta-lactamase CTX-M-15 by CLSI broth microdilution method. In kind it is functional. Conditions: DH5[alpha].
Assay [8] has as its system Escherichia coli. Briefly: Antibacterial activity against Escherichia coli DH5alpha expressing beta-lactamase VIM-2 by CLSI broth microdilution method. Type of assay: functional. As to conditions: DH5[alpha].
For assay [9], the system named is Escherichia coli. Briefly: Antibacterial activity against Escherichia coli DH5alpha expressing beta-lactamase NDM-1 by CLSI broth microdilution method. In kind it is functional. Conditions: DH5[alpha].
Assay [10] concerns Escherichia coli. Briefly: Antibacterial activity against Escherichia coli DH5alpha expressing beta-lactamase OXA-24/40 by CLSI broth microdilution method. Conditions: DH5[alpha]. In kind it is functional.
The subject of assay [11] is Escherichia coli. Briefly: Antibacterial activity against Escherichia coli DH5alpha expressing beta-lactamase OXA-58 by CLSI broth microdilution method. Type of assay: functional. Conditions: DH5[alpha].
Assay [12] deals with Escherichia coli. Briefly: Antibacterial activity against Escherichia coli DH5alpha expressing beta-lactamase KPC-3 by CLSI broth microdilution method. Type of assay: functional. As to conditions: DH5[alpha].
In assay [13] the test system is Escherichia coli. Nature of the assay: Ratio of MIC for Escherichia coli DH5alpha expressing beta-lactamase OXA-24/40 to MIC for Escherichia coli DH5alpha harboring pUCP26 empty vector. In kind it is functional, DH5[alpha]. The procedure, abridged: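 Isogenic E. coli panel in which each strain was engineered to express a single common β-lactamase. MIC for the OXA-24/40 strain was divided by the MIC for the empty-vector control strain. MICs were obtained by CLSI broth microdilution.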

In assay [14] the test system is Pseudomonas aeruginosa. Nature of the assay: Antibacterial activity against Pseudomonas aeruginosa PAO1 by CLSI broth microdilution method. In kind it is functional.
In assay [15] the test system is Pseudomonas aeruginosa. Briefly: Antibacterial activity against Pseudomonas aeruginosa 1091-05 by CLSI broth microdilution method. Type of assay: functional.
Another assay concerns Klebsiella pneumoniae. Nature of the assay: Antibacterial activity against Klebsiella pneumoniae KP-3700 by CLSI broth microdilution method. In kind it is functional.
The subject of the next assay is Acinetobacter baumannii. Nature of the assay: Antibacterial activity against Acinetobacter baumannii AB-3167 by CLSI broth microdilution method. In kind it is functional.
The target in assay [16] is Penicillin-binding protein 1A (Pseudomonas aeruginosa PAO1, UniProt Q07806). Briefly: Displacement of fluorescent Bocillin FL from N-terminal His tagged Pseudomonas aeruginosa PAO1 PBP1a (residues 36 to 822) expressed in Escherichia coli BL21 (Gold cells).
Chain of Penicillin-binding protein 1A (Q07806 whole entry, the tested form may be a part): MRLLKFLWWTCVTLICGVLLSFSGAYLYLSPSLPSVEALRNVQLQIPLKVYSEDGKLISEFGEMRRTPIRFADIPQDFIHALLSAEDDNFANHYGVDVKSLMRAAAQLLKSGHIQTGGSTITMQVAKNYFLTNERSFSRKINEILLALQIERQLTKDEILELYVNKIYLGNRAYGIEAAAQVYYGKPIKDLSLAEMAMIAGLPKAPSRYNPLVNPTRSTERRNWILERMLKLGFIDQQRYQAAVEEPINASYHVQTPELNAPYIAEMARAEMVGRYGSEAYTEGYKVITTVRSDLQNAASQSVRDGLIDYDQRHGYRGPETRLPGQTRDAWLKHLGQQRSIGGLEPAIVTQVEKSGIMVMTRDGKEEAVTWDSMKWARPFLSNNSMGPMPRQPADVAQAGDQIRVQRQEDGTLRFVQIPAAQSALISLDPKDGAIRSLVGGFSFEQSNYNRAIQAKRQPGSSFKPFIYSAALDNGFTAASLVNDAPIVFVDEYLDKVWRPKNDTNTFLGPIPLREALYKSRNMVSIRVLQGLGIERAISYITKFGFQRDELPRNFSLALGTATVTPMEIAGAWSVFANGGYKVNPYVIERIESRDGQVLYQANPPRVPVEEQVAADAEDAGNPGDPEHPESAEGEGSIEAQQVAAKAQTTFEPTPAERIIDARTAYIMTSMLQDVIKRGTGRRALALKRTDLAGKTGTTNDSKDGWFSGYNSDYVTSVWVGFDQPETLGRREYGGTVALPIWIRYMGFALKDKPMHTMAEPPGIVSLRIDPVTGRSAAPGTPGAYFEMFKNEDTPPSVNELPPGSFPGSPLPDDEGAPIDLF
A short description of assay [17]: Displacement of fluorescent Bocillin FL from Pseudomonas aeruginosa PBP1b.
Assay [18] can be described thus: Displacement of fluorescent Bocillin FL from Pseudomonas aeruginosa PBP2.
Assay [19] is described as follows: Displacement of fluorescent Bocillin FL from Pseudomonas aeruginosa PBP3.
For assay [20], the system named is Escherichia coli. Briefly: Antibacterial activity against Escherichia coli EC-28 by CLSI broth microdilution method. In kind it is functional.

The structures appear in SMILES notation. Values after ≈ are worked out from the molar mass of the structure shown.

As to `CC[C@H](O)Cn1c(-c2cc(=O)c(O)c[nH]2)nn(S(=O)(=O)[N-]C(=O)N2C[C@H](NC(=O)/C(=N\OC(C)(C)C(=O)[O-])c3csc(N)n3)C2=O)c1=O.[Na+].[Na+]`, the MIC (commonly the lowest concentration found to suppress growth) against Escherichia coli [1] amounted to 0.125 µg/mL; in the assay on Escherichia coli [2], 0.125 µg/mL; against Escherichia coli [3], 0.5 µg/mL; against Escherichia coli [4] it was 0.25 µg/mL; against Escherichia coli [5] it was 0.03 µg/mL; in the assay on Escherichia coli [6], 0.125 µg/mL. The MIC in the assay with Escherichia coli [7] was 0.25 µg/mL; against Escherichia coli [8], 0.015 µg/mL; in the assay on Escherichia coli [9], 0.03 µg/mL; in the assay with Escherichia coli [10], 0.25 µg/mL; with Escherichia coli [11] it was 0.125 µg/mL; in the assay on Escherichia coli [12] it was 0.06 µg/mL.

For the compound `CC(C)(O/N=C(\C(=O)N[C@H]1CON(C2(C(=O)O)CCC(=O)O2)C1=O)c1csc(N)n1)C(=O)O` (some centres undefined), the MIC turned out to be 0.25 µg/mL (≈ 0.515 µM) in the assay with Escherichia coli [1]; 0.25 µg/mL (≈ 0.515 µM) in the assay on Escherichia coli [2]; 0.5 µg/mL (≈ 1.03 µM) in the assay on Escherichia coli [3]; 0.25 µg/mL (≈ 0.515 µM) with Escherichia coli [4]; 0.25 µg/mL (≈ 0.515 µM) against Escherichia coli [5]; 0.5 µg/mL (≈ 1.03 µM) against Escherichia coli [6]. In addition, the MIC in the assay with Escherichia coli [7] came to 0.5 µg/mL (≈ 1.03 µM); in the assay with Escherichia coli [8], 0.25 µg/mL (≈ 0.515 µM); in the assay on Escherichia coli [9] it was 0.5 µg/mL (≈ 1.03 µM); against Escherichia coli [10], 1 µg/mL (≈ 2.06 µM); against Escherichia coli [11] it was 0.25 µg/mL (≈ 0.515 µM); against Escherichia coli [12], 0.5 µg/mL (≈ 1.03 µM). In addition, the MIC against Pseudomonas aeruginosa [14] was determined as 32 µg/mL (≈ 65.9 µM); against Pseudomonas aeruginosa [15] it was 32 µg/mL (≈ 65.9 µM); in the assay with Klebsiella pneumoniae, 4 µg/mL (≈ 8.24 µM); against Acinetobacter baumannii, 32 µg/mL (≈ 65.9 µM). In the assay on Escherichia coli [13], the Ratio came out at 4. Besides, the concentration for half-maximal inhibition (IC50) (in general, the point on the concentration scale where inhibition reaches its midpoint) turned out to be 46 nM in assay [16], 1230 nM in [17], 33300 nM in [18] and 92 nM in assay [19].

For the compound `Nc1nc(/C(=N/OCc2cc(=O)c(O)cn2O)C(=O)N[C@H]2CON(C3(C(=O)O)CCC(=O)O3)C2=O)cs1` (some centres undefined), the MIC against Escherichia coli [1] is 1 µg/mL (≈ 1.86 µM); in the assay with Escherichia coli [2], 0.5 µg/mL (≈ 0.929 µM); in the assay with Escherichia coli [3], 32 µg/mL (≈ 59.4 µM); against Escherichia coli [4], 16 µg/mL (≈ 29.7 µM); against Escherichia coli [5], 1 µg/mL (≈ 1.86 µM); against Escherichia coli [6] it was 4 µg/mL (≈ 7.43 µM). Also, the MIC with Escherichia coli [7] amounted to 4 µg/mL (≈ 7.43 µM); with Escherichia coli [8], 0.5 µg/mL (≈ 0.929 µM); in the assay with Escherichia coli [9], 1 µg/mL (≈ 1.86 µM); in the assay with Escherichia coli [10], 1 µg/mL (≈ 1.86 µM); in the assay with Escherichia coli [11], 1 µg/mL (≈ 1.86 µM); against Escherichia coli [12], 1 µg/mL (≈ 1.86 µM). The MIC was 2 µg/mL (≈ 3.71 µM) against Escherichia coli [20]; 8 µg/mL (≈ 14.9 µM) with Pseudomonas aeruginosa [14]; 4 µg/mL (≈ 7.43 µM) in the assay on Pseudomonas aeruginosa [15]; 32 µg/mL (≈ 59.4 µM) with Klebsiella pneumoniae; 0.5 µg/mL (≈ 0.929 µM) in the assay with Acinetobacter baumannii. For the same compound, the IC50 in assay [16] is 46 nM; in assay [17], 2460 nM; in [18] it was 22200 nM; in assay [19] it was 140 nM.

For `CC1(C)S[C@@H]2[C@H](NC(=O)[C@H](N)c3ccccc3)C(=O)N2[C@H]1C(=O)O` [AMPICILLIN], the MIC in the assay on Escherichia coli [3], with Escherichia coli [4], in the assay on Escherichia coli [5], against Escherichia coli [6], in the assay on Escherichia coli [7] and against Escherichia coli [8] was greater than 64 µg/mL in each case. Also, the MIC is greater than 64 µg/mL in the assay on Escherichia coli [9], 32 µg/mL (≈ 91.6 µM) with Escherichia coli [10], greater than 64 µg/mL in the assay on Escherichia coli [11] and 64 µg/mL (≈ 183 µM) in the assay with Escherichia coli [12].

With `CC(C)(O/N=C(\C(=O)N[C@H]1CON(C2(C(=O)O)C[C@H](NC(=O)OCc3ccccc3)C(=O)O2)C1=O)c1csc(N)n1)C(=O)O` (some centres undefined), the minimum inhibitory concentration (MIC) in the assay with Escherichia coli [20], with Pseudomonas aeruginosa [14], in the assay on Pseudomonas aeruginosa [15], with Klebsiella pneumoniae and against Acinetobacter baumannii was greater than 64 µg/mL throughout. In addition, the IC50 in assay [16] was 65 nM; in assay [17] it was 1740 nM; in assay [18] it was 33300 nM.

Regarding `C[C@H]1[C@H](NC(=O)/C(=N\OC(C)(C)C(=O)O)c2csc(N)n2)C(=O)N1S(=O)(=O)O` [AZTREONAM], the IC50 was 3340 nM in [16], 2870 nM in [17], greater than 300000 nM in assay [18] and 8 nM in [19].

Turning to `CC(C)(O/N=C(\C(=O)N[C@H]1CON(C2(C(=O)O)C[C@@H](NC(=O)OCc3ccccc3)C(=O)O2)C1=O)c1csc(N)n1)C(=O)O` (some centres undefined), the MIC against Escherichia coli [20], in the assay with Pseudomonas aeruginosa [14], against Pseudomonas aeruginosa [15], against Klebsiella pneumoniae and in the assay with Acinetobacter baumannii was greater than 64 µg/mL in each case. In addition, the IC50 was 110 nM in [16], 2440 nM in assay [17] and 47100 nM in assay [18].

Take `CC(C)(O/N=C(\C(=O)N[C@H]1CON(C2(C(=O)O)C[C@@H](NC(=O)c3cc(=O)c(O)cn3O)C(=O)O2)C1=O)c1csc(N)n1)C(=O)O` (some centres undefined): the MIC against Escherichia coli [20] was determined as 1 µg/mL (≈ 1.53 µM); against Pseudomonas aeruginosa [14], 16 µg/mL (≈ 24.5 µM); in the assay on Pseudomonas aeruginosa [15], 2 µg/mL (≈ 3.06 µM); in the assay with Klebsiella pneumoniae, 16 µg/mL (≈ 24.5 µM); in the assay with Acinetobacter baumannii, 0.5 µg/mL (≈ 0.765 µM). Also, the IC50 was found to be 46 nM in assay [16], 820 nM in assay [17], 6410 nM in assay [18] and 65 nM in assay [19].

Turning to `CC1(C)[C@H](NC(=O)/C(=N\OCc2cc(=O)c(O)cn2O)c2csc(N)n2)C(=O)N1OS(=O)(=O)O`, the MIC with Escherichia coli [1] was 0.125 µg/mL (≈ 0.241 µM); in the assay with Escherichia coli [2], 0.125 µg/mL (≈ 0.241 µM); against Escherichia coli [3], greater than 64 µg/mL; against Escherichia coli [4], greater than 64 µg/mL; in the assay with Escherichia coli [5], 0.03 µg/mL (≈ 0.0579 µM); in the assay on Escherichia coli [6], greater than 64 µg/mL. Besides, the MIC against Escherichia coli [7] is 1 µg/mL (≈ 1.93 µM); in the assay with Escherichia coli [8], 0.03 µg/mL (≈ 0.0579 µM); in the assay with Escherichia coli [9], 0.06 µg/mL (≈ 0.116 µM); against Escherichia coli [10] it was 0.125 µg/mL (≈ 0.241 µM); against Escherichia coli [11] it was 0.125 µg/mL (≈ 0.241 µM); in the assay on Escherichia coli [12], 0.125 µg/mL (≈ 0.241 µM).

On to `CC(C)(O/N=C(\C(=O)N[C@H]1CON(C2(C(=O)O)C[C@H](NC(=O)c3cc(=O)c(O)cn3O)C(=O)O2)C1=O)c1csc(N)n1)C(=O)O` (some centres undefined), for which the minimal inhibitory concentration (MIC) is 1 µg/mL (≈ 1.53 µM) with Escherichia coli [20]; 2 µg/mL (≈ 3.06 µM) against Pseudomonas aeruginosa [14]; 64 µg/mL (≈ 97.9 µM) in the assay with Pseudomonas aeruginosa [15]; 8 µg/mL (≈ 12.2 µM) in the assay on Klebsiella pneumoniae; 0.5 µg/mL (≈ 0.765 µM) with Acinetobacter baumannii. The IC50 in [16] came to 46 nM; in assay [17] it was 820 nM; in [18], 3700 nM; in assay [19] it was 92 nM.

These data come from ChEMBL document CHEMBL3259701, “Siderophore receptor-mediated uptake of lactivicin analogues in gram-negative bacteria” (J Med Chem, 2014).
